From ChEMBL document CHEMBL4038314, “Synthetic Modification within the "RPRL" Region of Apelin Peptides: Impact on Cardiovascular Activity and Stability to Neprilysin and Plasma Degradation” (J Med Chem, 2017)
Activity calls are given as the source filed them. No cut-off for these calls is given here. Starred links: 1 amine or outer side, 2 acyl side, 3 side chain; linkers in the order of their positions; H or OH if unused. Non-standard residues stand in square brackets, D forms with d. Residues, ends and D or L forms follow the SMILES beside them. Phe(4-Br) = N[C@@H](Cc1ccc(Br)cc1)C(=O)O; azaLeu = CC(C)CN(N[*:1])C(=O)[*:2]; αMeR = C[C@](N)(CCCNC(=N)N)C(=O)O; NMeL = CN[C@@H](CC(C)C)C(=O)O; αMeL = CC(C)C[C@](C)(N)C(=O)O; Nle = CCCC[C@H](N)C(=O)O; Aib = CC(C)(N)C(=O)O

Columns and labels:
Neprilysin [1] = molecular target: T1, Neprilysin (Homo sapiens, UniProt P08473); assay: Drug metabolism assessed as recombinant human NEP-medited peptide proteolysis at 1 mM up to 72 hrs by LC-MS analysis; type: ADME; settings: 1000 µM
T1 sequence (P08473 whole entry): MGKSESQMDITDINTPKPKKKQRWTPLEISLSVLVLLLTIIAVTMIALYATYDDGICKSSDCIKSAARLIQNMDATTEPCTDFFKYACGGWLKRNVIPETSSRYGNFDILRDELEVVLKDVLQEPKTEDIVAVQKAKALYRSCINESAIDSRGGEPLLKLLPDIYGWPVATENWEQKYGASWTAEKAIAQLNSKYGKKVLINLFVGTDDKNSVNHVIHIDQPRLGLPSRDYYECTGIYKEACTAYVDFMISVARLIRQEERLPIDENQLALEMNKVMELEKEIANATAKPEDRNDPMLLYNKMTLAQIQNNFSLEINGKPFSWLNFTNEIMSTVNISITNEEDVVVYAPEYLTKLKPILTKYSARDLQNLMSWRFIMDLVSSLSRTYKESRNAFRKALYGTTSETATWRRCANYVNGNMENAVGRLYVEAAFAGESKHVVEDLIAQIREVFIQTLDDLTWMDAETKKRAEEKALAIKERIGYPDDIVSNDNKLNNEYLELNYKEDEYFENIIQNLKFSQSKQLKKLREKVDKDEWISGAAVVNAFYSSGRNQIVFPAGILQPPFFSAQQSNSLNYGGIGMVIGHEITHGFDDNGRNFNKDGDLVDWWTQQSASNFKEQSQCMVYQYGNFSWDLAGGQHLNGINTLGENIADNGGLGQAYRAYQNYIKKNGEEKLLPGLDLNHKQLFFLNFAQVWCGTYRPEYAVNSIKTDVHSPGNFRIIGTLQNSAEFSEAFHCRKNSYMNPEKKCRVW
Procedure, shortened: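 Recombinant human NEP, 3.1 nM final in 100 mM Tris, 100 mM NaCl, 10 μM ZnCl2, pH 7.5, preincubated 10 min at 37 °C. Then 5 μL of 1 mM peptide stock and dansyl-YVG internal standard added; incubated at 37 °C for up to 72 h. Extracted-ion LC−MS ratio of parent to standard compared with 0 h and converted to percent cleaved.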

Neprilysin [2] = molecular target: T1, Neprilysin; assay: Drug degradation in human plasma assessed as NEP-mediated degradation by measuring amount of apelin remaining after 60 mins by RP-HPLC analysis; type: ADME; settings: 1 h
Procedure, shortened: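 Human plasma (20 μL) prewarmed to 37 °C, then 5 μL of 400 μM peptide added and incubated for set times; done in triplicate. Quenched with 10% aqueous TFA, dansyl-YVG internal standard added, and peptides recovered on a C18 spin column with 40% acetonitrile/0.1% TFA. Analysed by C18 RP-HPLC; peptide/standard peak-area ratio compared with the 0 min ratio.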

Mus musculus [3] = assay: Cardiovascular activity in anesthetized mouse assessed as decrease in blood pressure at 1.4 uM/kg, iv relative to control; type: functional, organism-based
Procedure, shortened: (§1)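 Mice under 1.5% isoflurane, body temperature held at 36 °C on a heating pad. Aorta cannulated via the right carotid artery with a 1.2F PV loop catheter to record arterial pressure and heart rate continuously. Peptide given systemically through the right internal jugular vein.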

Heart [4] = assay: Cardioprotective activity against Langendorff isolated mouse heart ischemia-reperfusion model assessed as maximum derivative change in systolic pressure over time at 1 uM administered for 10 mins during start of 40 mins reperfusion period post 30 mins ischemic induction; type: functional, tissue-based
Procedure, shortened: (§2)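 Mouse hearts (heparinized, isoflurane 1.5−2%) excised and Langendorff-perfused at constant 80 mmHg with modified Krebs−Henseleit buffer, 37 °C, 95% O2/5% CO2, pH 7.4. After 10 min baseline, 30 min global ischemia, then 40 min reperfusion. Peptide at 1 μM given for the first 10 min of reperfusion, with saline sham and native apelin-17 as controls. Left ventricular function recorded continuously.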

Heart [5] = assay: Cardioprotective activity against Langendorff isolated mouse heart ischemia-reperfusion model assessed as improvement in LVDP at 1 uM administered for 10 mins during start of 40 mins reperfusion period post 30 mins ischemic induction; type: functional, tissue-based; procedure, shortened: as §2
Heart [6] = assay: Cardioprotective activity against Langendorff isolated mouse heart ischemia-reperfusion model assessed as improvement in RPP at 1 uM administered for 10 mins during start of 40 mins reperfusion period post 30 mins ischemic induction; type: functional, tissue-based; procedure, shortened: as §2
Heart [7] = assay: Cardioprotective activity against Langendorff isolated mouse heart ischemia-reperfusion model assessed as minimum derivative change in diastolic pressure over time at 1 uM administered for 10 mins during start of 40 mins reperfusion period post 30 mins ischemic induction; type: functional, tissue-based; procedure, shortened: as §2
Mus musculus [8] = assay: Cardiotoxicity in anesthetized mouse assessed as induction of tachycardia at 1.4 uM/kg, iv relative to control; type: toxicity, organism-based; settings: in vivo, 1.4 µmol/kg; procedure, shortened: as §1
Neprilysin [9] = molecular target: T1, Neprilysin; assay: Inhibition of recombinant human NEP using pyr-1-apelin-13 as substrate assessed as peptide degradation at 1 mM preincubated for 10 mins followed by substrate addition measured after 72 hrs by LC-MS analysis; settings: 1000 µM
Procedure, shortened: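 Recombinant human NEP, 3.1 nM in Tris/NaCl/10 μM ZnCl2 buffer, pH 7.5, preincubated 10 min at 37 °C with 5 μL of 1 mM analogue stock (equimolar to substrate) plus dansyl-YVG standard. Then 5 μL of 1 mM pyr-1-apelin-13 added. Aliquots taken at 0, 1, 4, 24 and 72 h and analysed by LC−MS; duplicate per time point.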

Row | Compound | Drug metabolism (Neprilysin [1]) | Drug degradation (Neprilysin [2]) | Activity (Mus musculus [3]) | Activity (Heart [4]) | Activity (Heart [5]) | Activity (Heart [6]) | Activity (Heart [7]) | Activity (Mus musculus [8]) | inhibition (INH) (Neprilysin [9])
1 | CSCC[C@H](NC(=O)[C@@H]1CCCN1C(=O)CNC(=O)[C@H](CCCCN)NC(=O)[C@H](Cc1cnc[nH]1)NC(=O)[C@H](CO)NC(=O)[C@H](CC(C)C)NC(=O)[C@H](CCCNC(=N)N)NC(=O)[C@@H]1CCCN1C(=O)[C@H](CCCNC(=N)N)NC(=O)[C@@H]1CCC(=O)N1)C(=O)N1CCC[C@H]1C(=O)N[C@@H](Cc1ccccc1)C(=O)O | Metabolite_Detected | 12% |  |  |  |  |  |  | 
2 | CSCC[C@H](NC(=O)[C@@H]1CCCN1C(=O)CNC(=O)[C@H](CCCCN)NC(=O)[C@H](Cc1cnc[nH]1)NC(=O)[C@H](CO)NC(=O)[C@H](CC(C)C)NC(=O)[C@H](CCCNC(=N)N)NC(=O)[C@@H]1CCCN1C(=O)[C@H](CCCNC(=N)N)NC(=O)[C@H](CCC(N)=O)NC(=O)[C@H](CCCNC(=N)N)NC(=O)[C@H](CCCNC(=N)N)NC(=O)[C@H](Cc1ccccc1)NC(=O)[C@@H](N)CCCCN)C(=O)N1CCC[C@H]1C(=O)N[C@@H](Cc1ccccc1)C(=O)O | Metabolite_Detected | 39% | Active | Active | Active | Active | Active | Toxic | 
3 | CCCC[C@H](NC(=O)[C@@H]1CCCN1C(=O)CNC(=O)[C@H](CCCCN)NC(=O)[C@H](Cc1c[nH]cn1)NC(=O)[C@H](CO)NC(=O)[C@H](CC(C)C)NC(=O)[C@](C)(CCCNC(=N)N)NC(=O)[C@@H]1CCCN1C(=O)[C@H](CCCNC(=N)N)NC(=O)[C@@H]1CCC(=O)N1)C(=O)NC(C)(C)C(=O)N[C@@H](Cc1ccc(Br)cc1)C(=O)O | Metabolite_Notdetected | 62% |  |  |  |  |  |  | Not Active
4 | CCCC[C@H](NC(=O)[C@@H]1CCCN1C(=O)CNC(=O)[C@H](CCCCN)NC(=O)[C@H](Cc1c[nH]cn1)NC(=O)[C@H](CO)NC(=O)[C@@H](CC(C)C)NC(=O)[C@H](CCCNC(=N)N)NC(=O)[C@@H]1CCCN1C(=O)[C@H](CCCNC(=N)N)NC(=O)[C@@H]1CCC(=O)N1)C(=O)NC(C)(C)C(=O)N[C@@H](Cc1ccc(Br)cc1)C(=O)O | Metabolite_Notdetected | 22% | inactive |  |  |  |  |  | Not Active
5 | CCCC[C@H](NC(=O)[C@@H]1CCCN1C(=O)CNC(=O)[C@H](CCCCN)NC(=O)[C@H](Cc1c[nH]cn1)NC(=O)[C@H](CO)NC(=O)N(CC(C)C)NC(=O)[C@H](CCCNC(=N)N)NC(=O)[C@@H]1CCCN1C(=O)[C@H](CCCNC(=N)N)NC(=O)[C@@H]1CCC(=O)N1)C(=O)NC(C)(C)C(=O)N[C@@H](Cc1ccc(Br)cc1)C(=O)O | Metabolite_Notdetected | 2% |  | inactive | inactive | inactive | inactive |  | Not Active
6 | CCCC[C@H](NC(=O)[C@@H]1CCCN1C(=O)CNC(=O)[C@H](CCCCN)NC(=O)[C@H](Cc1c[nH]cn1)NC(=O)[C@H](CO)NC(=O)[C@H](CC(C)C)NC(=O)[C@H](CCCNC(=N)N)NC(=O)[C@@H]1CCCN1C(=O)[C@H](CCCNC(=N)N)NC(=O)[C@H](CCC(N)=O)NC(=O)[C@H](CCCNC(=N)N)NC(=O)[C@H](CCCNC(=N)N)NC(=O)[C@H](Cc1ccccc1)NC(=O)[C@@H](N)CCCCN)C(=O)NC(C)(C)C(=O)N[C@@H](Cc1ccc(Br)cc1)C(=O)O (H-KFRRQRPRLSHKGP[Nle][Aib][Phe(4-Br)]-OH) | Metabolite_Detected | 35% | Active |  |  |  |  | Toxic | 
7 | CCCC[C@H](NC(=O)[C@@H]1CCCN1C(=O)CNC(=O)[C@H](CCCCN)NC(=O)[C@H](Cc1c[nH]cn1)NC(=O)[C@H](CO)NC(=O)[C@H](CC(C)C)N(C)C(=O)[C@H](CCCNC(=N)N)NC(=O)[C@@H]1CCCN1C(=O)[C@H](CCCNC(=N)N)NC(=O)[C@H](CCC(N)=O)NC(=O)[C@H](CCCNC(=N)N)NC(=O)[C@H](CCCNC(=N)N)NC(=O)[C@H](Cc1ccccc1)NC(=O)[C@@H](N)CCCCN)C(=O)NC(C)(C)C(=O)N[C@@H](Cc1ccc(Br)cc1)C(=O)O (H-KFRRQRPR[NMeL]SHKGP[Nle][Aib][Phe(4-Br)]-OH) | Metabolite_Notdetected | 47% | Active | Active | Active | Active | Active | Toxic | Not Active
8 | CCCC[C@H](NC(=O)[C@@H]1CCCN1C(=O)CNC(=O)[C@H](CCCCN)NC(=O)[C@H](Cc1c[nH]cn1)NC(=O)[C@H](CO)NC(=O)N(CC(C)C)NC(=O)[C@H](CCCNC(=N)N)NC(=O)[C@@H]1CCCN1C(=O)[C@H](CCCNC(=N)N)NC(=O)[C@H](CCC(N)=O)NC(=O)[C@H](CCCNC(=N)N)NC(=O)[C@H](CCCNC(=N)N)NC(=O)[C@H](Cc1ccccc1)NC(=O)[C@@H](N)CCCCN)C(=O)NC(C)(C)C(=O)N[C@@H](Cc1ccc(Br)cc1)C(=O)O (H-KFRRQRPR[azaLeu]SHKGP[Nle][Aib][Phe(4-Br)]-OH) | Metabolite_Notdetected | 68% | Active | Active | Active | Active | Active | Toxic | Not Active
9 | CCCC[C@H](NC(=O)[C@@H]1CCCN1C(=O)CNC(=O)[C@H](CCCCN)NC(=O)[C@H](Cc1c[nH]cn1)NC(=O)[C@H](CO)NC(=O)[C@@H](CC(C)C)NC(=O)[C@H](CCCNC(=N)N)NC(=O)[C@@H]1CCCN1C(=O)[C@H](CCCNC(=N)N)NC(=O)[C@H](CCC(N)=O)NC(=O)[C@H](CCCNC(=N)N)NC(=O)[C@H](CCCNC(=N)N)NC(=O)[C@H](Cc1ccccc1)NC(=O)[C@@H](N)CCCCN)C(=O)NC(C)(C)C(=O)N[C@@H](Cc1ccc(Br)cc1)C(=O)O (H-KFRRQRPR[dL]SHKGP[Nle][Aib][Phe(4-Br)]-OH) | Metabolite_Notdetected | 80% |  |  |  |  |  | Toxic | Not Active
10 | CCCC[C@H](NC(=O)[C@@H]1CCCN1C(=O)CNC(=O)[C@H](CCCCN)NC(=O)[C@H](Cc1c[nH]cn1)NC(=O)[C@H](CO)NC(=O)[C@](C)(CC(C)C)NC(=O)[C@H](CCCNC(=N)N)NC(=O)[C@@H]1CCCN1C(=O)[C@H](CCCNC(=N)N)NC(=O)[C@H](CCC(N)=O)NC(=O)[C@H](CCCNC(=N)N)NC(=O)[C@H](CCCNC(=N)N)NC(=O)[C@H](Cc1ccccc1)NC(=O)[C@@H](N)CCCCN)C(=O)NC(C)(C)C(=O)N[C@@H](Cc1ccc(Br)cc1)C(=O)O (H-KFRRQRPR[αMeL]SHKGP[Nle][Aib][Phe(4-Br)]-OH) | Metabolite_Notdetected | 48% |  |  |  |  |  | Toxic | Not Active
11 | CCCC[C@H](NC(=O)[C@@H]1CCCN1C(=O)CNC(=O)[C@H](CCCCN)NC(=O)[C@H](Cc1c[nH]cn1)NC(=O)[C@H](CO)NC(=O)[C@H](CC(C)C)NC(=O)[C@](C)(CCCNC(=N)N)NC(=O)[C@@H]1CCCN1C(=O)[C@H](CCCNC(=N)N)NC(=O)[C@H](CCC(N)=O)NC(=O)[C@H](CCCNC(=N)N)NC(=O)[C@H](CCCNC(=N)N)NC(=O)[C@H](Cc1ccccc1)NC(=O)[C@@H](N)CCCCN)C(=O)NC(C)(C)C(=O)N[C@@H](Cc1ccc(Br)cc1)C(=O)O (H-KFRRQRP[αMeR]LSHKGP[Nle][Aib][Phe(4-Br)]-OH) | Metabolite_Notdetected | 55% |  |  |  |  |  | Toxic | Not Active
